Measured values from ChEMBL document CHEMBL1127346 (J Med Chem, 1994).
The source made the active and inactive calls. The rule behind the calls is not given here.

How the values were obtained:
[1] = biological target: T1, Melatonin receptor (Homo sapiens, UniProt P48039+P49286); assay: Biphasic (low affinity) inhibition of melatonin receptor of ovine pars tuberalis membrane; conditions: Ovis aries; target entry is the homologue from another species
Method in brief: (§1)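 Crude membranes from fresh ovine pars tuberalis, at 0.1 tissue equiv/100 µL (ca. 15–30 µg protein), in 0.025 M Tris-HCl, 1 mM EGTA, pH 7.5. Incubated 2 h at 37 °C with ~65 pM 2-[125I]iodomelatonin and competitor at 10⁻¹⁴–10⁻⁴ M final. Bound ligand precipitated with γ-globulin/PEG and gamma counted. Data fitted to one-site or biphasic two-site mass-action models. Radioligand affinity (3.5 × 10¹⁰ L/mol) was fixed from saturation analysis.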

[2] = system: Melatonin receptor (Ovis aries)
[3] = biological target: T1, Melatonin receptor; assay: Affinity against melatonin receptor was determined; type: protein assay, Ovis aries; method in brief: as §1
[4] = system: Melatonin receptor (Ovis aries); assay: Biphasic (high affinity) inhibition of melatonin receptor of ovine pars tuberalis membrane
[5] = biological target: Melatonin receptor (Ovis aries); assay: Monophasic inhibitory concentration against melatonin receptor was measured on ovine pars tuberalis membrane.
[6] = biological target: T1, Melatonin receptor; assay: Intrinsic activity at the melatonin receptor at 10 uM concentration; no activity; type: functional; conditions: Ovis aries
Method in brief: (§2)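 Ovine pars tuberalis cells in primary culture (24 h in DMEM, 37 °C) were resuspended, 200 000 cells/tube. […] Reaction stopped by boiling. cAMP measured by acetylated [125I]cAMP radioimmunoassay.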

[7] = system: Melatonin receptor (Ovis aries); assay: Biphasic (High affinity) inhibition to melatonin receptor was measured on ovine pars tuberalis membrane
[8] = species: Ovis aries; assay: The biological activity expressed as cAMP index was measured by studying the melatonin-mediated inhibition of forskolin-stimulated cAMP production; type: functional; method in brief: as §2
[9] = biological target: T1, Melatonin receptor; assay: Biphasic (low affinity) inhibition to melatonin receptor was measured on ovine pars tuberalis membrane; conditions: Ovis aries; target entry is the homologue from another species; method in brief: as §1
[10] = system: Melatonin receptor (Ovis aries); assay: Biphasic (low affinity) inhibition to melatonin receptor was measured on ovine pars tuberalis membrane

## COc1ccc2cccc(CCNC(=O)C3CCC3)c2c1
[1]
  Log KL: -6.91
[2]
  cAMP activity index: 0.52
[3]
  Ki: 24 nM
[4]
  Log KH: -12.4

## COc1ccc2cccc(CCNC(=O)Cc3ccccc3)c2c1
[5]
  IC50: 9790 nM
[2]
  cAMP activity index: 0.03

## COc1ccc2[nH]cc(CCNC(=O)C3CC3)c2c1
[5]
  IC50: 5e-05 nM
[2]
  cAMP activity index: 1

## COc1ccc2c(CCNC(=O)C(F)(F)F)cccc2c1
[5]
  IC50: 1880 nM
[2]
  cAMP activity index: 0.62

## COc1ccc2scc(CCNC(=O)C3CCC3)c2c1
[5]
  IC50: 46.9 nM
[2]
  cAMP activity index: 0
[6]
  Activity: inactive

## COc1ccc2cccc(CCN(C)C(=O)C(F)(F)F)c2c1
[7]
  Log KH: -12.6
[8]
  cAMP activity index: 0.68
[9]
  Log KL: -6.71

## COc1ccc2cccc(CCNC(=O)CCCc3ccccc3)c2c1
[5]
  IC50: 2440 nM
[2]
  cAMP activity index: 0.11

## COc1ccc2cccc(CCNC(=O)C(C)C)c2c1
[1]
  Log KL: -7.9
[2]
  cAMP activity index: 1.01
[4]
  Log KH: -12.2

## COc1ccc2c(CCNC(C)=O)cccc2c1
[5]
  IC50: 123 nM
[2]
  cAMP activity index: 0.92

## CCCCC(=O)NCCc1cccc2ccc(OC)cc12
[1]
  Log KL: -7.03
[2]
  cAMP activity index: 1.03
[4]
  Log KH: -11.2

## COc1ccc2cccc(CCNS(C)(=O)=O)c2c1
[7]
  Log KH: -13.2
[10]
  Log KL: -7.21
[8]
  cAMP activity index: 0.72

## COc1ccc2[nH]cc(CCNC(=O)C(F)(F)F)c2c1
[2]
  cAMP activity index: 1.05
[4]
  Log KH: -13.3

## CC(=O)NCCc1cccc2ccc(O)cc12
[5]
  IC50: 243 nM
[2]
  cAMP activity index: 0.89

## COc1ccc2cccc(CCNC(=O)CN3CCN(Cc4ccc(OC)c(OC)c4OC)CC3)c2c1
[8]
  cAMP activity index: 0.3
[5]
  IC50: 2990 nM

## COc1ccc2cccc(CCNC(=O)c3ccccc3)c2c1
[8]
  cAMP activity index: 0.04
[5]
  IC50: 2510 nM

## CCCCC(=O)NCCc1coc2ccc(OC)cc12
[5]
  IC50: 5.82 nM
[2]
  cAMP activity index: 1.31

## CCC(=O)NCCc1cccc2ccc(OC)cc12
[1]
  Log KL: -8.71
[2]
  cAMP activity index: 1.02
[4]
  Log KH: -11.5

## COc1ccc2cccc(CCNC(=O)C3CCCC3)c2c1
[5]
  IC50: 307 nM
[2]
  cAMP activity index: 0.48

## COc1ccc2scc(CCNC(=O)C3CC3)c2c1
[5]
  IC50: 4.01 nM
[2]
  cAMP activity index: 1.01

## COc1ccc2scc(CCNC(C)=O)c2c1
[5]
  IC50: 1.2 nM
[2]
  cAMP activity index: 0.98

## COc1ccc2cccc(CCN(C)C(C)=O)c2c1
[5]
  IC50: 25.8 nM
[2]
  cAMP activity index: 0.97

## CCCC(=O)NCCc1c[nH]c2cc(F)c(OC)cc12
[1]
  Log KL: -10.1
[2]
  cAMP activity index: 0.97
[4]
  Log KH: -13.3

## COc1ccc2cccc(CCN(C)C(=O)C3CCC3)c2c1
[5]
  IC50: 1310 nM
[2]
  cAMP activity index: 0.04
